Source: article PMC2889702 (ACS chemical neuroscience, 2010)
“Also recorded” adds a separate entry of the source.

Experiments:
Assay type in all cases: cell-based
human mGluR4 [1] = target: T1, human mGluR4 (Homo sapiens, UniProt Q14833); assay: calcium mobilization potency assay; conditions: for fold increase in potency against hmGluR4: compared to PHCCC / (−)-PHCCC
rat mGluR1 = rat mGluR1 (Rattus norvegicus, UniProt P23385)
Summary of the method: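 Rat mGluR1 stably expressed in BHK cells. Test compound run as a full 1:3 serial-dilution concentration–response, top final concentration 30 μM. Cells preincubated ~2.5 min with compound, then given an EC20 glutamate concentration, then EC80 glutamate 2 min later. Antagonism taken as blockade of the EC80 response. Data normalized to percent maximal glutamate response.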

human mGluR4 [2] = target: T1, human mGluR4; conditions: compared to (−)-PHCCC
other mGluR subtypes = assay: selectivity against all of the mGluR subtypes; conditions: 10 μM compound
Summary of the method: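 Rat mGluR2, -3, -7, -8 and human mGluR6 were stably expressed in HEK cells coexpressing GIRK1/2. Rat mGluR5 was in HEK cells and rat mGluR1 in BHK cells. Cells received 10 μM final test compound or vehicle, then a full agonist concentration-response (glutamate; L-AP4 for mGluR7). mGluR1 instead: 1:3 compound series to 30 μM top final, EC20 then EC80 glutamate, blockade of EC80 response. Normalized to % Glu Max, triplicate.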

Sequence of rat mGluR1 (P23385 19-1199): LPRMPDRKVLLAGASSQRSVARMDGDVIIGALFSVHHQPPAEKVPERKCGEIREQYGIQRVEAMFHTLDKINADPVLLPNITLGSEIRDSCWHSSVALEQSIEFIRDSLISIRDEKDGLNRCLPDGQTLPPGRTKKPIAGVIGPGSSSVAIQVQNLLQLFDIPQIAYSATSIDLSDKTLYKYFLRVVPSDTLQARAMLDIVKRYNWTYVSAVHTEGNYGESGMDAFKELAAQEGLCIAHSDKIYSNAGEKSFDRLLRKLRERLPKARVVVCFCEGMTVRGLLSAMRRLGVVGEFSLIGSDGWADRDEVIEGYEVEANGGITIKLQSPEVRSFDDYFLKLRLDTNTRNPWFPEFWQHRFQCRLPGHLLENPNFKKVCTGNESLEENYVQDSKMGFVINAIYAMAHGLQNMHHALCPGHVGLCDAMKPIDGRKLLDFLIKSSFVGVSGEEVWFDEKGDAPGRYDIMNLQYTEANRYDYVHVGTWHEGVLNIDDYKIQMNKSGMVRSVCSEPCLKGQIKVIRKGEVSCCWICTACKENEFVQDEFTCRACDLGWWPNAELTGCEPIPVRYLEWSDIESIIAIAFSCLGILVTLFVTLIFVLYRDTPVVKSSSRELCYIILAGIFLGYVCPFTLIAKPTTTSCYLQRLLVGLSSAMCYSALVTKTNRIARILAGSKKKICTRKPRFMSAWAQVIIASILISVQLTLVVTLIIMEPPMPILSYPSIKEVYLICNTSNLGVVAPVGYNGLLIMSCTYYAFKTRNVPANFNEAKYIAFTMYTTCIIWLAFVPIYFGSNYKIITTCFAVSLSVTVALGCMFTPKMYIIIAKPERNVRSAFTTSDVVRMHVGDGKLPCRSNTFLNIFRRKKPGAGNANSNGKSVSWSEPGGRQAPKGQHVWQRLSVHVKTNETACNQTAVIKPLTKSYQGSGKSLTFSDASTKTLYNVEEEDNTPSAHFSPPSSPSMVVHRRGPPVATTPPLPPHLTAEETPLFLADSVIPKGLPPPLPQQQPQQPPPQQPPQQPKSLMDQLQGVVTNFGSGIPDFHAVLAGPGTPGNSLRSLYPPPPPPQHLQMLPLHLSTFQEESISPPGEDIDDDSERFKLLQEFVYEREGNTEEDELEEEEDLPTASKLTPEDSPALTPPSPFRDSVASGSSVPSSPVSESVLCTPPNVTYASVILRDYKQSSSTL
T1 sequence (Q14833 33-912): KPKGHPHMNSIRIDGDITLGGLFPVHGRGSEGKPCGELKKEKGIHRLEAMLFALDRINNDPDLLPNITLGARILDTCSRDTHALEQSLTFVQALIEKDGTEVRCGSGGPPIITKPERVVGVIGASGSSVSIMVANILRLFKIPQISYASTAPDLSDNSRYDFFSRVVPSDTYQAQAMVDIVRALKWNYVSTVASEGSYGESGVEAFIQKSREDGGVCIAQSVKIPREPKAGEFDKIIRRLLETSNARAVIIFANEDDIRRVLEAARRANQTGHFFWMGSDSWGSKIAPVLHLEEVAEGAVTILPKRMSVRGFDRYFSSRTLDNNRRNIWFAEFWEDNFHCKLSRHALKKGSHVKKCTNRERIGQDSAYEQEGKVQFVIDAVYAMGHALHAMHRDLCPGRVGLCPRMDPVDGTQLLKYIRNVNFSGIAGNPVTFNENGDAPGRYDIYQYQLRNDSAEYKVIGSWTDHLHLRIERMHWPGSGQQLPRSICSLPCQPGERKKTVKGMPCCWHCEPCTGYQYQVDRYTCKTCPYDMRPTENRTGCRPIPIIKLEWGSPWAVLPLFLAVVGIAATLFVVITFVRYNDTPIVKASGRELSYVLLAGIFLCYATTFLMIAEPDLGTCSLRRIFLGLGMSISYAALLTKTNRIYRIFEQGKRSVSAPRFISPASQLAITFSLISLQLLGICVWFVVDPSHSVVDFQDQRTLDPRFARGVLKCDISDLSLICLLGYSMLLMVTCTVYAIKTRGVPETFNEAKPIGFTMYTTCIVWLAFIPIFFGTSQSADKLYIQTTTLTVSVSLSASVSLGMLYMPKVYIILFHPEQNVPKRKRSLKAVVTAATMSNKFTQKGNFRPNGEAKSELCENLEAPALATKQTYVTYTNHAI

O=C(Nc1ccccn1)C12CC1/C(=N\O)c1ccccc1O2 (stereo not shown) [Compound 5i, (E)-7-(Hydroxyimino)-N-(pyridin-2-yl)-1,1a,7,7a-tetrahydrocyclopropa[b]chromene-1a-carboxamide]
EC50 (human mGluR4 [1]): 0.87 µM
mGluR1 activity (rat mGluR1; result in words, NAM=negative allosteric modulator): devoid of any mGluR1 activity

O=C(Nc1ccccn1)C12CC1/C(=N\O)c1ccccc1O2 (single isomer, unassigned; (-)) [(−)-10c]
agonist activity of compound added alone (human mGluR4 [1]; 30 μM compound alone, before glutamate addition, calcium mobilization): do not exhibit agonist activity; also recorded: only act in the presence of glutamate
agonist activity of compound added alone at higher concentrations (human mGluR4 [1]; >30 μM compound alone, data not shown): some intrinsic agonist activity
fold increase in potency against hmGluR4 (human mGluR4 [1]; listed as 10c): > 4 fold
fold increase in potency against hmGluR4 (human mGluR4 [1]; listed as (-)-10c): 4 fold
fold enhancement in efficacy (human mGluR4 [2]): 2 fold
activity against the other mGluR subtypes tested (other mGluR subtypes): devoid of activity

O=C(Nc1ccccc1)C12CC1/C(=N\O)c1ccccc1O2 (racemic) [(±)-PHCCC, PHCCC]
% Glu Max (mGluR1) (rat mGluR1; rat mGluR1, normalized to percent maximal glutamate response): 23%
IC50 (rat mGluR1; read-out: mGluR1 IC50): 2.1 µM
